Measurements reported in ChEMBL document CHEMBL4414600, “Discovery of a Furanopyrimidine-Based Epidermal Growth Factor Receptor Inhibitor (DBPR112) as a Clinical Candidate for the Treatment of Non-Small Cell Lung Cancer” (J Med Chem, 2019).
The source made the active and inactive calls. The calls are words filed in the database; no cut-off is given here.

What was measured:
[1] = Oral bioavailability in rat at 23.6 mg/kg; assay type: ADME, organism-based; settings: in vivo
Procedure, shortened: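 Rat pharmacokinetics: single IV injection at 5 mg/kg or oral dosing at 20 mg/kg (23.6 mg/kg oral for one compound). Plasma parameters t1/2, CL, Vss, AUC(0-inf), Cmax, Tmax and oral bioavailability F were derived from the concentration–time profiles.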

[2] = Toxicity in ICR mouse at 100 mg/kg, po QD for 2 weeks; assay type: organism-based; settings: in vivo, 336 h
[3] = Toxicity in nude BALB/c mouse xenografted with human NCI-H1975 cells assessed as drug tolerability at 50 mg/kg, po QD for 15 days relative to control; assay type: organism-based; settings: in vivo, 360 h
Procedure, shortened: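 H1975 cells were grown in RPMI1640 with 10% heat-inactivated FBS at 37 °C, 5% CO2, and passaged by trypsin-EDTA. 5x10^6 cells in 0.1 ml PBS were injected subcutaneously at the right flank of BALB/c nude mice. Oral QD dosing for 15 days began at a mean tumor size of 147 mm³, n = 5 per group.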

[4] = molecular target: T1, Cytoplasmic tyrosine-protein kinase BMX (Homo sapiens) (UniProt P51813); assay: Binding affinity to wild-type human full length BMX (M1 to H675 residues) expressed in bacterial expression system assessed as residual binding level at 10000 nM by Kinomescan method relative to control
T1 sequence (whole entry): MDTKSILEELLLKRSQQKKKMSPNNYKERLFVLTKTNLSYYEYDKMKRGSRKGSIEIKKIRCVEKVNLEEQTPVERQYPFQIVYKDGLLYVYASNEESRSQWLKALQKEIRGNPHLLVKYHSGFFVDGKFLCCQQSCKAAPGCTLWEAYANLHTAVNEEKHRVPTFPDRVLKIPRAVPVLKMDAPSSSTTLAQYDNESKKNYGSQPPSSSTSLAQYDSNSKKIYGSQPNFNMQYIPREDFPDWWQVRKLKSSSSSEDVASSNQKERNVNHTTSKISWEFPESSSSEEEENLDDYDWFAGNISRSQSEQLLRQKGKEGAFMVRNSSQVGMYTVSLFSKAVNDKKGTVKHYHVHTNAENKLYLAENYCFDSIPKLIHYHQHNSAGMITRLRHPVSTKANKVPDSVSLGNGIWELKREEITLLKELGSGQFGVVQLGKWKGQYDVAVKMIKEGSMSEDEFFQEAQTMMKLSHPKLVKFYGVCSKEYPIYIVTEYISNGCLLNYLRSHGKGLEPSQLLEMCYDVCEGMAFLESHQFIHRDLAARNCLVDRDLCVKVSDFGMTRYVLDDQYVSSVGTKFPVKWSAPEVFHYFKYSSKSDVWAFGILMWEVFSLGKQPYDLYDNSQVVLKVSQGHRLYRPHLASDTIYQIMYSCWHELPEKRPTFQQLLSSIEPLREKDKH
Procedure, shortened: (§1)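 KINOMEScan competition binding panel run at 10,000 nM compound, with results expressed as percent of control binding. S(10) is the fraction of non-mutant kinases below 10% of control, out of 395 tested.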

[5] = molecular target: STE20-like serine/threonine-protein kinase (Homo sapiens) (UniProt Q9H2G2); assay: Binding affinity to wild-type human partial length SLK (S14 to A307 residues) expressed in bacterial expression system assessed as residual binding level at 10000 nM by Kinomescan method relative to control; procedure, shortened: as §1
[6] = Inhibition of GST-tagged human HER2 V777_G778insCG mutant mutant using poly(Glu, Tyr) 4:1 substrate incubated for 120 mins by kinase-Glo plus luminescent kinase assay
HCC827 = assay: Antitumor activity against human HCC827 cells xenografted in athymic NU-Fox1nu nude mouse assessed as inhibition of tumor growth at 20 to 50 mg/kg, po dosed via gavage for 5 days/week for 2 consecutive weeks; assay type: functional, organism-based
Procedure, shortened: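 Male athymic NU-Fox1nu nude mice, 6–8 weeks old, were inoculated subcutaneously at the left flank with 5x10^6 HCC827 (exon 19 Del E746_A750) cells. Oral gavage began at a mean tumor size of about 500 mm³, in 1% methylcellulose/0.5% Tween 80/98.5% water, once daily on days 1-5 and 8-12. Tumor volume (V = 0.5 a × b², caliper) and body weight were tracked.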

[7] = molecular target: T2, Tyrosine-protein kinase JAK3 (Homo sapiens) (UniProt P52333); assay: Binding affinity to wild-type human partial length JAK3 JH1 catalytic domain (I781 to S1124 residues) expressed in mammalian expression system assessed as residual binding level at 10000 nM by Kinomescan method relative to control
T2 sequence (whole entry): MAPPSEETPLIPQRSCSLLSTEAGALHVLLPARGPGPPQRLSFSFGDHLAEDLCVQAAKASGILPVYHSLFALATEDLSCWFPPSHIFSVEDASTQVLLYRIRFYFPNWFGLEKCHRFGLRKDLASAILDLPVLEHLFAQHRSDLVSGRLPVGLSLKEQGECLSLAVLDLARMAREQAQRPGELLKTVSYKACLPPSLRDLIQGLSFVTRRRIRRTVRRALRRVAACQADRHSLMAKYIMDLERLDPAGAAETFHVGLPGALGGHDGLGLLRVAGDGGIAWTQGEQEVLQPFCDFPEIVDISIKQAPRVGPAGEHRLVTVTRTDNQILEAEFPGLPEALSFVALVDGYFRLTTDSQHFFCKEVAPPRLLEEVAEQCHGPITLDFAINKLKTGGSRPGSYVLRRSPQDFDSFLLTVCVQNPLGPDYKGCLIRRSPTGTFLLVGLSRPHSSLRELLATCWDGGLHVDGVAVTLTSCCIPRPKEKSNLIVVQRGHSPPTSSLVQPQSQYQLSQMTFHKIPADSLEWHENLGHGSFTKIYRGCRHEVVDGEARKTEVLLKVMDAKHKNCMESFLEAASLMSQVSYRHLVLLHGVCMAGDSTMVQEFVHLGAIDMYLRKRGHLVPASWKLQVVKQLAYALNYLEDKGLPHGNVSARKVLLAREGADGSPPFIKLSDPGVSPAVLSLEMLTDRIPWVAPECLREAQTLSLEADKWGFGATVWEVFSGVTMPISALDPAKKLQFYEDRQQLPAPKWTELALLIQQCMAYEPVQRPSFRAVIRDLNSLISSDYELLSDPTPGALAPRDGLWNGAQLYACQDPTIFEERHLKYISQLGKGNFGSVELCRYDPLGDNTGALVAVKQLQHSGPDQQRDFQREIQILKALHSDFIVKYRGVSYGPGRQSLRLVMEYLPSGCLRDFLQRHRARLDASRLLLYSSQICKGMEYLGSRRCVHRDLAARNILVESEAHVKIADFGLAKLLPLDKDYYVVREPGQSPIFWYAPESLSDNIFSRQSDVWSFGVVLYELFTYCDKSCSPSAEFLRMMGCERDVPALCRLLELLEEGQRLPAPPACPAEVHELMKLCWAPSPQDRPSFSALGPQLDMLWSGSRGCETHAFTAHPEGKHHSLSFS
Procedure, shortened: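 KINOMEscan competition-binding profiling at a single concentration of 10,000 nM across a panel that included 395 non-mutant kinases. Binding is read out as percent of control. Kinases with less than 10% of control were counted as hits for the S(10) selectivity score, which is the number of non-mutant hits divided by the number of non-mutant kinases tested.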

Sequence of STE20-like serine/threonine-protein kinase (Homo sapiens) (Q9H2G2 whole entry, looked up, the tested form may be a part): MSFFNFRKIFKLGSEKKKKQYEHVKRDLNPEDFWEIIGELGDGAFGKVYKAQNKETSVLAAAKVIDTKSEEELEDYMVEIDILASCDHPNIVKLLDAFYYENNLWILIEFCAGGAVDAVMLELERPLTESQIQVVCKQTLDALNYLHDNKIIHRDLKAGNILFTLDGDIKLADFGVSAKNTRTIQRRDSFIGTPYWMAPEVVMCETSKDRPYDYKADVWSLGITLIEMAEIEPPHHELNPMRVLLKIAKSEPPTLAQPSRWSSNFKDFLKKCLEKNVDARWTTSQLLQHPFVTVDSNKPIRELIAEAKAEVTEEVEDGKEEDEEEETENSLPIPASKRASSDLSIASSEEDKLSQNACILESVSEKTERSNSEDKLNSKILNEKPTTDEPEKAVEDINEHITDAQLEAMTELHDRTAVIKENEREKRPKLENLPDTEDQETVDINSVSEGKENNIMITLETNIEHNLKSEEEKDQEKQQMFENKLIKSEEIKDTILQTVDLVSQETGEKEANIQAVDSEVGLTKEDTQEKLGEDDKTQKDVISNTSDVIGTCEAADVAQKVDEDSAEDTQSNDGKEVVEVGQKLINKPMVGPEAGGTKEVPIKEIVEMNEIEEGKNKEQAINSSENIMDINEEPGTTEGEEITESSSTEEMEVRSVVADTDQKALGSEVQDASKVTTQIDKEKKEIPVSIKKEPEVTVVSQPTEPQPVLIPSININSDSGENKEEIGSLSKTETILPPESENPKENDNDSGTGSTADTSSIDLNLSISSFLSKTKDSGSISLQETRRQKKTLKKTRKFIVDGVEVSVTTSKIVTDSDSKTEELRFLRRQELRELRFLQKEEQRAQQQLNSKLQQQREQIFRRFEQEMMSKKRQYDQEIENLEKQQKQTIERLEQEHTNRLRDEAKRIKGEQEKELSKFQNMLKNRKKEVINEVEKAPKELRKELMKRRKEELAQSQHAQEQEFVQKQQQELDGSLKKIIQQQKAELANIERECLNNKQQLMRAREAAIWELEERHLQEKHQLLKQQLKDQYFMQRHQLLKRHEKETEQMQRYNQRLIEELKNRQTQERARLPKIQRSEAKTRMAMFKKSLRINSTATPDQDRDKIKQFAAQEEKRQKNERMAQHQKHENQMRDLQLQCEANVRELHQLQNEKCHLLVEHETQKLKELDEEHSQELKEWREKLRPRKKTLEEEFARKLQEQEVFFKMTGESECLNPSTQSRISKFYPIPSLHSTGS

## CN(C)C/C=C/C(=O)Nc1cccc(-c2c(-c3ccccc3)oc3ncnc(N[C@H](CO)c4ccccc4)c23)c1
[1]
  bioavailability: 41.5%
[2]
  Activity: Toxic
[3]
  Activity: Non-Toxic
[4]
  Activity: 4.8%
[5]
  Activity: < 10%
[6]
  IC50: 0.203 nM
HCC827
  TGI: Active
[7]
  Activity: 0%
